One series has as its system HSC-3. The series can be described thus: Cytotoxicity against human HSC3 cells after 48 hrs. To be noted: HSC-3, 48 h. The format is functional.
Series [1] can be described thus: Cytotoxicity against human HPLF cells after 48 hrs. The format is cell-based.
Series [2] deals with T1, ATP-dependent translocase ABCB1 (Homo sapiens, UniProt P08183). Nature of the series: Reversal of P-glycoprotein-mediated multidrug resistance in human MDR1 gene transfected mouse L5178Y cells assessed as fluorescence activity ratio at 20 uM by rhodamine 123 accumulation assay. The format is cell-based. The essentials: (§1)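 Murine L-5178Y lymphoma cells transfected with human MDR1 gene (P-gp-overexpressing), alongside parental cells, treated or untreated with compound; rhodamine 123 accumulation measured by fluorescence; FAR = ratio of fluorescence intensity in treated versus untreated cells, values above 1 taken as MDR reversal.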
T1 sequence (P08183 whole entry): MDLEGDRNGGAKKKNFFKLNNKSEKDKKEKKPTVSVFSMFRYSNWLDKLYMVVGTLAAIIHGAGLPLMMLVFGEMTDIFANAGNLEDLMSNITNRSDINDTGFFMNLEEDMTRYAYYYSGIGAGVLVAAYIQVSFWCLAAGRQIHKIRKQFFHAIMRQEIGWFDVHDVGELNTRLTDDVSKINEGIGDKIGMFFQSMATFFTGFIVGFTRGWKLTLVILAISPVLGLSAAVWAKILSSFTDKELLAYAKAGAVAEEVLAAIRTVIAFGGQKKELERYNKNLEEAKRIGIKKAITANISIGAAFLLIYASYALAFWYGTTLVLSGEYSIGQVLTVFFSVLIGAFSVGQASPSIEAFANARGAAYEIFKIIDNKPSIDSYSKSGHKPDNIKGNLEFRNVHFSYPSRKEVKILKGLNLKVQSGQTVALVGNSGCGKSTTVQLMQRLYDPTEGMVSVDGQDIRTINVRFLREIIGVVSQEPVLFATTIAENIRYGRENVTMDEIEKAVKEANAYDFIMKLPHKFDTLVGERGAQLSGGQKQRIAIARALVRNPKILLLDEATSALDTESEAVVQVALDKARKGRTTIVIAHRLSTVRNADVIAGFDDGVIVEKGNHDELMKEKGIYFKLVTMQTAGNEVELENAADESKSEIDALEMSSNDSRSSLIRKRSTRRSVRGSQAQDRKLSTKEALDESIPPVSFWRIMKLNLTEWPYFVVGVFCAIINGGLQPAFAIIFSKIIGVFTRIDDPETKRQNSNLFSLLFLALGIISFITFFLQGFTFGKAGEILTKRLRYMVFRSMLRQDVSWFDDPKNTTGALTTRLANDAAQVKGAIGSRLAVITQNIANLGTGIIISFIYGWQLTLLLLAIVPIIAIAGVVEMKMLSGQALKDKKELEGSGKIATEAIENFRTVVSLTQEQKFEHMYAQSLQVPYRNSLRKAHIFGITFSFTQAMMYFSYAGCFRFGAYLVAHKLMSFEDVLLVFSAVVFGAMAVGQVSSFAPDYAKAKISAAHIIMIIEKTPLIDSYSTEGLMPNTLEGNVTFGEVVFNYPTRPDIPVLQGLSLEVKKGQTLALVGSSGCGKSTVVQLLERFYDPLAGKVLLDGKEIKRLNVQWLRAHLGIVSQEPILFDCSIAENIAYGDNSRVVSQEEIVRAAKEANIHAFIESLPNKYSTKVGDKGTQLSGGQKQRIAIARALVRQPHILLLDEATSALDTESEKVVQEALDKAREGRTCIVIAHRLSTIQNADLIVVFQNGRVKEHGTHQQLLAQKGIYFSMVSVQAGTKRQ

The test system of a further series is HSC-2. Nature of the series: Cytotoxicity against human HSC2 cells after 48 hrs. The format is functional. As to conditions: HSC-2, 48 h.
Series [3] is described as follows: Growth inhibition of human Molt4/C8 cells after 3 days. The format is functional, cell-based. To be noted: MOLT-4, 72 h. The method, boiled down:
(§2)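 Human CEM and Molt 4/C8 T-lymphocytes were grown for three days with or without serial dilutions of the compound. IC50 is the concentration that inhibits cell growth by 50%.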

In series [4] the target is T1, ATP-dependent translocase ABCB1. Nature of the series: Reversal of P-glycoprotein-mediated multidrug resistance in human MDR1 gene transfected mouse L5178Y cells assessed as fluorescence activity ratio at 200 uM by rhodamine 123 accumulation assay. The format is cell-based. The method, boiled down:
as §1

Series [5] can be described thus: Cytotoxicity against human HPC cells after 48 hrs. The format is cell-based.
The subject of a further series is HSC-4. Nature of the series: Cytotoxicity against human HSC4 cells after 48 hrs. To be noted: HSC-4, 48 h. The format is functional.
A short description of series [6]: Cytotoxicity against human HGF cells after 48 hrs. The format is cell-based.
The next series relates to HL-60. The series can be described thus: Cytotoxicity against human HL60 cells after 48 hrs. To be noted: HL-60, 48 h. The format is functional.
The next series deals with CCRF-CEM. Nature of the series: Growth inhibition of human CEM cells after 3 days. The format is functional, cell-based. To be noted: 72 h. The method, boiled down:
as §2

Regarding `Cc1c(C(=O)/C=C/c2ccc(Br)cc2)[n+]([O-])c2ccccc2[n+]1[O-]`, the CC50 in the series with HSC-3 was 56 µM; in the series on HSC-2, 19 µM; in the series on HSC-4, 36 µM; with HL-60, 23 µM. In addition, the CC50 at 48 h in [1] was found to be 26 µM; in series [5] it was 43 µM; in series [6], 53 µM. In addition, the results for the Ratio in series [2] and in series [4] were 2.03 and 2.81, respectively. Moreover, the values for the IC50 (in series [3]; with CCRF-CEM) were 17.1 µM and 11.6 µM, respectively.
Regarding `Cc1c(C(=O)/C=C/c2ccc3c(c2)OCO3)[n+]([O-])c2ccccc2[n+]1[O-]`, the CC50 in the series with HSC-3 is 25 µM; in the series with HSC-2 it was 23 µM; in the series on HSC-4, 28 µM; with HL-60, 13 µM. Further, the CC50 at 48 h in [1] was 72 µM; in [5] it was 79 µM; in [6], 75 µM. In addition, the figures for the Ratio in [2] and in series [4] were 1.58 and 3.67, respectively. Further, the IC50 was found to be 24.2 µM in series [3] and 28.1 µM in the series with CCRF-CEM.
On to `COc1cc(/C=C/C(=O)c2c(C)[n+]([O-])c3ccccc3[n+]2[O-])cc(OC)c1OC`, for which the CC50 with HSC-3 was 6.6 µM; in the series with HSC-2 it was 7.8 µM; in the series with HSC-4, 6.5 µM; in the series with HL-60, 1.9 µM. In addition, the results for the CC50 at 48 h in series [1], in series [5] and in [6] were 33 µM, 31 µM and 35 µM, respectively. Further, the Ratio is 8.15 in series [2] and 41.9 in series [4]. Further, the IC50 in [3] was 5.51 µM; in the series on CCRF-CEM, 5.22 µM.
Consider `Cc1c(C(=O)/C=C/c2ccc(Cl)cc2)[n+]([O-])c2ccccc2[n+]1[O-]`, for which the CC50 in the series with HSC-3 was determined as 38 µM; in the series on HSC-2 it was 13 µM; in the series on HSC-4, 19 µM; in the series with HL-60 it was 11 µM. Also, the CC50 at 48 h in series [1] stood at 12 µM; in series [5], 21 µM; in series [6] it was 27 µM. Also, the Ratio in series [2] was determined as 2.63; in series [4], 5.97. For the same compound, the results for the IC50 (in series [3]; in the series with CCRF-CEM) were 7.75 µM and 16 µM, respectively.
With `Cc1ccc(/C=C/C(=O)c2c(C)[n+]([O-])c3ccccc3[n+]2[O-])cc1`, the CC50 in the series with HSC-3 stood at 14 µM; in the series on HSC-2 it was 8.4 µM; in the series with HSC-4, 11 µM; in the series on HL-60, 4.1 µM. Also, the results for the CC50 at 48 h in [1], in series [5] and in [6] were 23 µM, 40 µM and 32 µM, respectively. Also, the Ratio amounted to 9.79 in [2] and 27.2 in [4]. Further, the IC50 is 8.4 µM in series [3] and 22.4 µM in the series on CCRF-CEM.
As to `Cc1c(C(=O)/C=C/c2ccc([N+](=O)[O-])cc2)[n+]([O-])c2ccccc2[n+]1[O-]`, the CC50 with HSC-3 is above 400 µM; in the series with HSC-2, 55 µM; in the series on HSC-4 it was 73 µM; in the series with HL-60, 262 µM. Also, the CC50 at 48 h in series [1] was 91 µM; in [5], above 400 µM; in [6] it was 57 µM. Besides, the values for the Ratio in series [2] and in series [4] were 1.28 and 2.25, respectively. The IC50 was 261 µM in series [3] and 164 µM in the series on CCRF-CEM.
Turning to `CC(=O)c1c(C)[n+]([O-])c2ccccc2[n+]1[O-]` [MEQUINDOX], the CC50 in the series on HSC-3 was 146 µM; in the series on HSC-2, 196 µM; with HSC-4 it was 134 µM; in the series with HL-60, 26 µM. Moreover, the results for the CC50 at 48 h in series [1], in series [5] and in series [6] were above 400 µM, 352 µM and above 400 µM, respectively. The figures for the Ratio in series [2] and in series [4] were 1.06 and 1.04, respectively. For the same compound, the IC50 was found to be 44.6 µM in series [3] and 87.4 µM in the series on CCRF-CEM.
As for `Cc1c(C(=O)/C=C/c2cccc([N+](=O)[O-])c2)[n+]([O-])c2ccccc2[n+]1[O-]`, the CC50 was 122 µM in the series with HSC-3, 34 µM in the series with HSC-2, 54 µM in the series with HSC-4 and 62 µM with HL-60. The CC50 at 48 h in [1] amounted to 18 µM; in series [5] it was 46 µM; in [6], 47 µM. Besides, the values for the Ratio in series [2] and in [4] were 1.89 and 3.75, respectively. In addition, the IC50 in series [3] was 16.3 µM; with CCRF-CEM it was 15.8 µM.
Turning to `Cc1c(C(=O)/C=C/c2ccc(Cl)c(Cl)c2)[n+]([O-])c2ccccc2[n+]1[O-]`, the CC50 with HSC-3 came to 84 µM; in the series with HSC-2, 17 µM; in the series with HSC-4, 15 µM; in the series on HL-60, 27 µM. In addition, the CC50 at 48 h in series [1] is 5.7 µM; in series [5], 13 µM; in series [6] it was 29 µM. The Ratio in [2] was determined as 4.42; in series [4] it was 11.9. Further, the IC50 in series [3] stood at 10.1 µM; with CCRF-CEM, 15.4 µM.
For the compound `Cc1c(C(=O)/C=C/c2ccccc2)[n+]([O-])c2ccccc2[n+]1[O-]`, the CC50 in the series on HSC-3 stood at 9.7 µM; in the series with HSC-2, 8.4 µM; with HSC-4, 9.6 µM; in the series on HL-60, 4.1 µM. The figures for the CC50 at 48 h in series [1], in series [5] and in [6] were 35 µM, 36 µM and 32 µM, respectively. Also, the Ratio is reported as 10.9 in series [2] and 36.8 in series [4]. For the same compound, the values for the IC50 (in series [3]; in the series with CCRF-CEM) were 6.76 µM and 5.92 µM, respectively.

For orientation: CC50 means the concentration at which the toxic effect on the cells reaches its halfway point. A high value points to better tolerance by the cells. In general, IC50 refers to the point on the concentration scale where inhibition reaches its midpoint.

For the origin of these results see ChEMBL document CHEMBL1137767, “2-(3-Aryl-2-propenoyl)-3-methylquinoxaline-1,4-dioxides: a novel cluster of tumor-specific cytotoxins which reverse multidrug resistance” (Bioorg Med Chem, 2009).
